Measured values gathered from unrelated publications.
Compare with care: the assays were run in different laboratories. pIC50: −log10 of the molar value.
Target: Cholinesterase (BCHE, Homo sapiens, UniProt P06276)
Observed: enzyme activity
Action: inhibitor

Compound	test	pIC50
O=[N+]([O-])c1c[nH]c(-c2n[nH]c(=S)n2/N=C/c2ccc(F)cc2)c1	Ellman	5.04
Cn1cc(-c2cc(C(=O)NN=Cc3ccccc3)no2)c2ccccc21	–	< 4.00
C#CCN(C)CCCCCCOc1cccc(CN(C)c2c3c(nc4ccccc24)CCCC3)c1	Ellman	6.49
COc1ccccc1C=NNC(=O)c1cc(-c2cn(C)c3ccccc23)on1	–	< 4.00
COc1ccc(S(=O)(=O)Oc2cc(OC)ccc2C=NNC(=O)c2ccc(F)cc2)cc1	Ellman	6.95
O=[N+]([O-])c1c[nH]c(-c2n[nH]c(=S)n2/N=C/c2ccc(F)cc2O)c1	Ellman	5.11
COc1cccc(C=NNC(=O)c2cc(-c3cn(C)c4ccccc34)on2)c1O	–	< 4.00
COc1ccc(/C=N/n2c(-c3cc([N+](=O)[O-])c[nH]3)n[nH]c2=S)cc1	Ellman	4.58
COc1ccc(S(=O)(=O)Oc2ccc3ccccc3c2C=NNC(=O)c2ccc(F)cc2)cc1	Ellman	6.87
O=[N+]([O-])c1c[nH]c(-c2n[nH]c(=S)n2/N=C/c2c(O)cc(O)cc2O)c1	Ellman	5.17
C#CCN(C)CCCCOCc1ccc(CN(C)c2c3c(nc4ccccc24)CCCC3)cc1	Ellman	5.83
Cn1cc(-c2cc(C(=O)NN=Cc3ccncc3)no2)c2ccccc21	–	< 4.00
C#CCN(C)CCCCCOCc1ccc(CN(C)c2c3c(nc4ccc(C)cc24)CCCC3)cc1	Ellman	5.95
O=[N+]([O-])c1c[nH]c(-c2n[nH]c(=S)n2/N=C/c2ccc(Br)c(Br)c2)c1	Ellman	4.55
C#CCN(C)CCCOc1cccc(CN(C)c2c3c(nc4ccccc24)CCCC3)c1	Ellman	6.39
O=[N+]([O-])c1c[nH]c(-c2n[nH]c(=S)n2/N=C/c2cc(Cl)cc(Cl)c2)c1	Ellman	4.84
C#CCN(C)CCCCOc1cccc(CN(C)c2c3c(nc4ccccc24)CCCC3)c1	Ellman	6.43
O=[N+]([O-])c1c[nH]c(-c2n[nH]c(=S)n2/N=C/c2ccc(F)c([N+](=O)[O-])c2)c1	Ellman	4.79
C#CCN(C)CCCCCCCOc1cccc(CN(C)c2c3c(nc4ccccc24)CCCC3)c1	Ellman	6.51
Cn1cc(-c2cc(C(=O)NN=Cc3ccccc3F)no2)c2ccccc21	–	< 4.00
C#CCN(C)CCCCOCc1ccc(CN(C)c2c3c(nc4ccc(C)cc24)CCCC3)cc1	Ellman	5.75
COc1ccc(S(=O)(=O)Oc2ccc(C=NNC(=O)c3ccc(F)cc3)cc2)cc1	Ellman	7.08
